Published values collected from several papers.
Compare with care: the assays were run in different laboratories.

COc1ncccc1-c1cnn2ccc(N3CCN(C(=O)OC(C)C)CC3)nc12  Cmax (mouse, plasma; oral, 10 mg/kg): 5200 nM
C[C@]12CC[C@H](O)CC1=CC[C@@H]1[C@@H]2CC[C@]2(C)C(n3cnc4ccccc43)=CC[C@@H]12.Cl  Cmax (mouse, plasma; oral, 10 mg/kg): 10.5 ng/mL
CN1CCCCC1Cn1cc(C(=O)c2cc([N+](=O)[O-])ccc2I)c2ccccc21 (racemic)  Cmax (mouse, plasma; oral, 25 mg/kg): 800 ng/mL
Cc1cc(C)nc(Nc2ncc(C(=O)NCCc3c(C)[nH]c4ccccc34)cn2)c1  Cmax (C57BL/6 mouse, plasma; intraperitoneal, 4.4 mg/kg): 191 ng/mL
NCC(=O)Nc1ccc(-n2nc(C(F)(F)F)cc2-c2ccc3c(ccc4ccccc43)c2)cc1  Cmax (mouse, plasma; oral, 80 mg/kg, single dose): 2080 ng/mL
COc1ccc2[nH]cc(CCNc3nccc(Nc4cccc5c4ccn5C)n3)c2c1  Cmax (mouse, plasma; oral, 28.6 mg/kg): 406 ng/mL
CCCCCCCC(=O)N[C@@H](CCCCN)C(=O)N[C@@H](CCCCN)C(=O)N[C@@H](C)C(=O)N[C@@H](CC(C)C)C(=O)N[C@@H](CCCCN)C(=O)N[C@@H](CC(C)C)C(=O)N[C@@H](C)C(=O)N[C@@H](CCCCN)C(=O)N[C@@H](CCCCN)C(=O)N1CCC[C@H]1C(=O)N[C@@H](CC(C)C)C(=O)N[C@@H](CCCCN)C(=O)N[C@@H](CC(C)C)C(=O)N[C@@H](CC(C)C)C(=O)N[C@@H](CCCCN)C(N)=O  Cmax (female CD-1 mouse, blood; intravenous, 1 mg/kg, single dose): 441 ng/mL
C[C@]12CC[C@H](n3ccnc3)CC1=CC[C@@H]1[C@@H]2CC[C@]2(C)C(n3cnc4ccccc43)=CC[C@@H]12.Cl  Cmax (male CD-1 mouse, plasma; oral, 10 mg/kg): 1270 ng/mL
Cc1c(P(=S)(c2ccccc2)c2ccccc2)n2ccccc2[n+]1C/C=C/c1ccccc1.[Br-]  Cmax (mouse, plasma; intraperitoneal, 10 mg/kg): 1500 nM
N#Cc1c(Oc2cccc(OS(=O)(=O)CCCC(F)(F)F)c2)cccc1C(F)(F)F  Cmax (mouse, plasma; oral, 5 mg/kg): 172 ng/mL
CCC[C@@](N)(CO)CCc1ccc(OCCCCCC(C)C)cc1  Cmax (mouse, plasma; intraperitoneal, 10 mg/kg): 1460 nM
CN[C@H](CC(C)C)C(=O)N[C@H]1C(=O)N[C@@H](CC(N)=O)C(=O)N[C@H]2C(=O)NC3C(=O)N[C@H](C(=O)N[C@H](C(=O)NCCC[N+](C)(C)C)c4cc(O)cc(O)c4-c4cc3ccc4O)[C@H](O)c3ccc(c(Cl)c3)Oc3cc2cc(c3OC2OC(CO)C(O)[C@H](O)[C@@H]2O[C@H]2CC(C)(NCc3ccc(-c4ccc(Cl)cc4)cc3)[C@H](O)[C@H](C)O2)Oc2ccc(cc2Cl)[C@H]1O (stereo partly drawn)  Cmax (mouse, plasma; intravenous, 10 mg/kg): 14100 ng/mL
